{"data": "Assay results from different studies", "DRD3": "D(3) dopamine receptor (DRD3, Homo sapiens, UniProt P35462)", "SLC6A3": "Sodium-dependent dopamine transporter (SLC6A3, Homo sapiens, UniProt Q01959)", "CA12": "Carbonic anhydrase 12 (CA12, Homo sapiens, UniProt O43570)", "note": "Protocols differ between the studies behind these lines."}
{"Compound": "Cc1[nH]c(C)c(S(=O)(=O)Nc2ccc(C(=O)C(F)(F)F)c(Cl)c2)c1C(=O)N1CCC(F)(F)C1", "target": "DRD3", "test": "G protein activation, antagonist, BRET", "endpoint": "IC50", "result": "14.3 µM"}
{"Compound": "OCc1ccccc1O[C@@H]1O[C@H](CO)[C@@H](O)[C@H](O)[C@H]1O", "target": "Taste receptor type 2 member 16 (TAS2R16, Homo sapiens, UniProt Q9NYV7)", "test": "inositol phosphate, agonist, TR-FRET", "endpoint": "EC50", "result": "13000 µM"}
{"Compound": "OC[C@@]12C[C@@H]1[C@@H](n1cnc3c(Nc4ccccc4)nc(I)nc31)[C@H](O)[C@@H]2O", "target": "SLC6A3", "test": "ligand displacement, radioligand", "endpoint": "EC50", "result": "3 µM"}
{"Compound": "O=C(OCc1cn(-c2ccc(Cl)cc2)nn1)c1ccc(=O)oc1", "target": "CA12", "test": "enzyme activity, inhibitor, stopped-flow", "endpoint": "Ki", "result": "61.3 µM"}
{"Compound": "Cc1[nH]c(C)c(S(=O)(=O)Nc2ccc([N+](=O)[O-])c(Cl)c2)c1C(=O)N1CCC(F)(F)C1", "target": "DRD3", "test": "β-arrestin recruitment, antagonist", "endpoint": "IC50", "result": "40 µM"}
{"Compound": "COc1ccc(OC(=O)c2ccc(=O)oc2)cc1", "target": "CA12", "test": "enzyme activity, inhibitor, stopped-flow", "endpoint": "Ki", "result": "1.65 µM"}
{"Compound": "CNc1nc(I)nc2c1ncn2[C@H]1[C@H](O)[C@H](O)[C@]2(CC#N)C[C@H]12", "target": "SLC6A3", "test": "ligand displacement, radioligand", "endpoint": "EC50", "result": "> 10 µM"}
{"Compound": "Cc1ccc(NS(=O)(=O)c2c(C)[nH]c(C)c2C(=O)N2CCC2)cc1Cl", "target": "DRD3", "test": "β-arrestin recruitment, antagonist", "endpoint": "IC50", "result": "35 µM"}
{"Compound": "CNC(=O)[C@@]12C[C@@H]1[C@@H](n1cnc3c(NCc4cccc(Cl)c4)nc(C#Cc4ccc(Cl)s4)nc31)[C@H](O)[C@@H]2O", "target": "SLC6A3", "test": "ligand displacement, radioligand", "endpoint": "Ki", "result": "1.6 µM"}
{"Compound": "COc1cc(C(F)(F)F)c(Cl)cc1NS(=O)(=O)c1c(C)[nH]c(C)c1C(=O)N1CCC(F)(F)C1", "target": "DRD3", "test": "β-arrestin recruitment, antagonist", "endpoint": "IC50", "result": "7.2 µM"}
{"Compound": "O=C(NCc1cn(-c2ccccc2)nn1)c1ccc(=O)oc1", "target": "CA12", "test": "enzyme activity, inhibitor, stopped-flow", "endpoint": "Ki", "result": "62 µM"}
{"Compound": "CCOC(=O)[C@@]12C[C@@H]1[C@@H](n1cnc3c(Nc4ccccc4)nc(C#Cc4ccc(Cl)s4)nc31)[C@H](O)[C@@H]2O", "target": "SLC6A3", "test": "ligand displacement, radioligand", "endpoint": "Ki", "result": "1.4 µM"}
{"Compound": "COc1ccc(-n2cc(CNC(=O)c3ccc(=O)oc3)nn2)cc1", "target": "CA12", "test": "enzyme activity, inhibitor, stopped-flow", "endpoint": "Ki", "result": "58.7 µM"}
{"Compound": "Cc1[nH]cc(S(=O)(=O)Nc2ccc(C(F)(F)F)c(Cl)c2)c1C(=O)N(C)C", "target": "DRD3", "test": "G protein activation, antagonist, BRET", "endpoint": "IC50", "result": "6.3 µM"}
{"Compound": "CC(C)(Sc1ccc(CCN(CCCCC2CCCCC2)C(=O)NC2CCCCC2)cc1)C(=O)O", "target": "Triggering receptor expressed on myeloid cells 2 (Homo sapiens, UniProt Q9NZC2)", "test": "binding, SPR", "endpoint": "Kd", "result": "86.2 µM"}
{"Compound": "CCOC(=O)[C@@]12C[C@@H]1[C@@H](n1ccc3c(NCCCCCc4ccccc4)nc(C#Cc4ccccc4)nc31)[C@H](O)[C@@H]2O", "target": "SLC6A3", "test": "ligand displacement, radioligand", "endpoint": "Ki", "result": "1.9 µM"}
{"Compound": "C#CCOC(=O)c1ccc(=O)oc1", "target": "CA12", "test": "enzyme activity, inhibitor, stopped-flow", "endpoint": "Ki", "result": "76.3 µM"}
{"Compound": "CCOC(=O)[C@@]12C[C@@H]1[C@@H](n1ccc3c(NCCCCc4ccccc4)nc(C#Cc4ccccc4)nc31)[C@H](O)[C@@H]2O", "target": "SLC6A3", "test": "ligand displacement, radioligand", "endpoint": "Ki", "result": "8 µM"}
{"Compound": "O=C(Oc1ccc(Br)cc1)c1ccc(=O)oc1", "target": "CA12", "test": "enzyme activity, inhibitor, stopped-flow", "endpoint": "Ki", "result": "0.91 µM"}
{"Compound": "Cc1[nH]c(C)c(S(=O)(=O)Nc2ccc(S(C)(=O)=O)c(Cl)c2)c1C(=O)N1CCC(F)(F)C1", "target": "DRD3", "test": "G protein activation, antagonist, BRET", "endpoint": "IC50", "result": "23 µM"}
{"Compound": "N#CSCc1cc(=O)oc2cc(O)ccc12", "target": "CA12", "test": "enzyme activity, inhibitor, stopped-flow", "endpoint": "Ki", "result": "0.0236 µM"}
{"Compound": "O=C(OC1CCCCC1)c1ccc(=O)oc1", "target": "CA12", "test": "enzyme activity, inhibitor, stopped-flow", "endpoint": "Ki", "result": "3.12 µM"}
{"Compound": "Cc1[nH]c(C)c(S(=O)(=O)Nc2ccc(C(F)(F)F)c(Cl)c2)c1C(=O)N1CC[C@@H](F)C1", "target": "DRD3", "test": "G protein activation, antagonist, BRET", "endpoint": "IC50", "result": "1 µM"}
{"Compound": "CNC(=O)[C@@]12C[C@@H]1[C@@H](n1cnc3c(Nc4ccccc4)nc(C#Cc4ccc(Cl)s4)nc31)[C@H](O)[C@@H]2O", "target": "SLC6A3", "test": "ligand displacement, radioligand", "endpoint": "Ki", "result": "1.6 µM"}
{"Compound": "O=C(OCc1cn(-c2ccc([N+](=O)[O-])cc2)nn1)c1ccc(=O)oc1", "target": "CA12", "test": "enzyme activity, inhibitor, stopped-flow", "endpoint": "Ki", "result": "62.8 µM"}
{"Compound": "Cc1[nH]c(C)c(S(=O)(=O)Nc2ccc(C(F)(F)F)c(Cl)c2)c1C(=O)O", "target": "DRD3", "test": "G protein activation, antagonist, BRET", "endpoint": "IC50", "result": "19 µM"}
{"Compound": "CCOC(=O)[C@@]12C[C@@H]1[C@@H](n1cnc3c(NCCO)nc(C#Cc4ccc(Cl)s4)nc31)[C@H](O)[C@@H]2O", "target": "SLC6A3", "test": "ligand displacement, radioligand", "endpoint": "EC50", "result": "0.97 µM"}
